From ChEMBL document CHEMBL1127358 (J Med Chem, 1994)

What was measured:
[1] = tested on: Muscarinic acetylcholine receptors M2 & M3 (Cavia porcellus); assay: Selectivity ratio is the antilog of the difference between the pA2 values at guinea pig left atrium and ileum muscarinic receptors
[2] = molecular target: Muscarinic acetylcholine receptor M2 (Cavia porcellus); assay: Antagonistic activity against M2 muscarinic receptor in guinea pig left atrium derived by plotting log(DR - 1) vs log[antagonist]; conditions: read-out: pA2 (converted)
[3] = molecular target: T1, Muscarinic acetylcholine receptor M3 (Cavia porcellus, UniProt Q8VH26); assay: Antagonistic activity against M3 muscarinic receptor in guinea pig left ileum derived by plotting log(DR - 1) vs log[antagonist]; assay type: functional, tissue-based; conditions: read-out: pA2 (converted)
Summary of the method: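 Guinea pig tissue. Ileum: terminal segments about 2 cm, 1 g tension, 37 °C, Tyrode solution, isotonic recording. Carbachol dose–response curves (0.01–0.5 μM) at 30 min intervals, second curve as control. Repeated after 60 min antagonist incubation. Dose ratios at agonist EC50, one to six antagonist concentrations, each tested 4–8 times. pA2 from Schild plot of log(DR−1); mean ± SE.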

[4] = Tested for affinity constant against M4 muscarinic receptor in NG 108-15 cell homogenates using [3H]NMS; assay type: cell-based
[5] = molecular target: T2, Muscarinic acetylcholine receptor M2 (Rattus norvegicus, UniProt P10980); assay: Tested for affinity constant against M2 muscarinic receptor rat heart using [3H]-NMS
T2 sequence (P10980 whole entry): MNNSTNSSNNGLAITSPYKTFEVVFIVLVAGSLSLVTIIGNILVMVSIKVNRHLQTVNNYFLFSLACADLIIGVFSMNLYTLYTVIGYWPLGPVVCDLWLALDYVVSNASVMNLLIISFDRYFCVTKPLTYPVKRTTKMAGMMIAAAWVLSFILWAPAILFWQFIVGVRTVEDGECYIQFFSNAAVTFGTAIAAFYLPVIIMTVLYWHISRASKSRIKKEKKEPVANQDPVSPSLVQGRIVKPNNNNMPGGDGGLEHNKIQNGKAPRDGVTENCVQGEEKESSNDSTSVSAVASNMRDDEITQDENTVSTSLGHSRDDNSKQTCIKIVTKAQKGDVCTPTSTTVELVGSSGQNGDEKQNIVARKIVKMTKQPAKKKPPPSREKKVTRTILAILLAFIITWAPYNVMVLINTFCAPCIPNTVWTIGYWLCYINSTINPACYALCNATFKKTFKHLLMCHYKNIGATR

[6] = molecular target: T3, Muscarinic acetylcholine receptor M1 (Rattus norvegicus, UniProt P08482); assay: Tested for affinity constant against M1 muscarinic receptor in rat cortex using [3H]pirenzepine
T3 sequence (P08482 whole entry): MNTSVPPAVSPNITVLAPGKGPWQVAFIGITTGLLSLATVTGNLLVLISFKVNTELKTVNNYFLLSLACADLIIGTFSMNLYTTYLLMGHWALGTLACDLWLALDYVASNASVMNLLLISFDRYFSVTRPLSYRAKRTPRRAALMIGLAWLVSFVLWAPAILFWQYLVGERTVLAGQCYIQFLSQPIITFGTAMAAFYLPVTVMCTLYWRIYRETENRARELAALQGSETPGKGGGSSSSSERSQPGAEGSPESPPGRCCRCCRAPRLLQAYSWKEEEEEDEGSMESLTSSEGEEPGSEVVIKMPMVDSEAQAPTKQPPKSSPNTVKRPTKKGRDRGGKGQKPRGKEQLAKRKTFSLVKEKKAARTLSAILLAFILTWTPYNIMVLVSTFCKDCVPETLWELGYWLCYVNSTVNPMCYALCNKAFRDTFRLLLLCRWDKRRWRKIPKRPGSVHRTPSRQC

[7] = molecular target: Muscarinic acetylcholine receptor M3 (Rattus norvegicus, UniProt P08483); assay: Tested for affinity constant against M3 muscarinic receptor in rat submaxillary gland using [3H]NMS; assay type: tissue-based
[8] = molecular target: Muscarinic acetylcholine receptor M3 (Rattus norvegicus) (UniProt P08483); assay: Inhibitory activity against M3 muscarinic receptor binding in rat submaxillary gland by [3H]NMS at 10 uM concentration; assay type: tissue-based
Summary of the method: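 Rat submaxillary gland homogenate. […] Nonspecific binding defined with 10 μM atropine. Percent inhibition of specific binding scored, with IC50 not derivable when inhibition stayed below 50%.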

[9] = molecular target: T1, Muscarinic acetylcholine receptor M3; assay: Antagonistic activity against M3 muscarinic receptor in guinea pig left ileum derived by plotting log(DR - 1) vs log[antagonist]; inactive up to a concentration of 10; assay type: functional, tissue-based; conditions: read-out: pA2 (converted)
Summary of the method: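 Guinea pig ileum segments at 37 °C in Tyrode solution, isotonic recording. Carbachol dose–response curves were run before and after 60 min antagonist incubation. Compounds were tested up to 10 μM antagonist, and inactivity was scored up to that concentration.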

T1 sequence (Q8VH26 whole entry): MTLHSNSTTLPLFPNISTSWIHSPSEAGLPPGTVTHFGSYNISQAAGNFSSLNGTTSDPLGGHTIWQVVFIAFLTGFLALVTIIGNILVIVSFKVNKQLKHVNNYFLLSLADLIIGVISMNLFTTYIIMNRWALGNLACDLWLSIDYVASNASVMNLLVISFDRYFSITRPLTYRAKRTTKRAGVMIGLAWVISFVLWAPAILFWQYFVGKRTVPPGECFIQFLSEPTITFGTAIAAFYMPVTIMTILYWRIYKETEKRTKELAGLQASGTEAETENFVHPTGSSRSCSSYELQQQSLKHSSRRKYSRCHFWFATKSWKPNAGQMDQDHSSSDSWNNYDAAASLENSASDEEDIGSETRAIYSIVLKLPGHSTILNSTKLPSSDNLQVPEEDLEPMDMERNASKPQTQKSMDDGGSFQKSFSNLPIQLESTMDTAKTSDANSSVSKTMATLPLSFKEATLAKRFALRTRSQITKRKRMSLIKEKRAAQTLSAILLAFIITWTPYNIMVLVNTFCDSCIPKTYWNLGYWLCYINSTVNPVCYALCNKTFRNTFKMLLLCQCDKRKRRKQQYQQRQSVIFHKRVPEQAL
Sequence of Muscarinic acetylcholine receptor M3 (Rattus norvegicus, UniProt P08483) (P08483 whole entry): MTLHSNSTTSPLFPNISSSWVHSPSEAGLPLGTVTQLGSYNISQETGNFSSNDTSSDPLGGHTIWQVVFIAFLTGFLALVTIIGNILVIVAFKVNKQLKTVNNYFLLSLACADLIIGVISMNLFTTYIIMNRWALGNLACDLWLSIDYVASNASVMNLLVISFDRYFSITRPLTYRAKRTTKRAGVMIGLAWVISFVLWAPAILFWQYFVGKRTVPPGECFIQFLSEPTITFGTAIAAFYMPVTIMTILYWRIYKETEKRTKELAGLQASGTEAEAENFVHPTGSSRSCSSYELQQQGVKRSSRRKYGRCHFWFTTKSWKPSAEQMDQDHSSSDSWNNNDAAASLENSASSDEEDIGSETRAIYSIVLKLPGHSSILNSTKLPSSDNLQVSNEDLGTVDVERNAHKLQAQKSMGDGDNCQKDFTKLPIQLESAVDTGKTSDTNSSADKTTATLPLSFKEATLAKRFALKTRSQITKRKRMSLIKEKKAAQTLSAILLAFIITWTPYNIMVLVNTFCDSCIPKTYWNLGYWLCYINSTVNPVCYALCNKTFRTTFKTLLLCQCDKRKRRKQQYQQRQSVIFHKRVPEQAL
Sequence of Muscarinic acetylcholine receptor M3 (Rattus norvegicus) (P08483 whole entry, looked up): as the sequence (P08483 whole entry) above

Row | SMILES | Ratio [1] | Kb [2] [nM] | Kb [3] [nM] | Log Ki [4] | Ki [5] [nM] | Ki [6] [nM] | Ki [7] [nM] | inhibition [8] [%] | Kb [9] [nM]
1 | COc1ccccc1CNCCCCCCNCCCCCCCCNCCCCCCN | 17 | 91.2 | 1550 |  |  |  |  |  | 
2 | COc1ccccc1CNCCCCCCNCCCCCCCCNCCCCCCNCc1ccccc1OC [METHOCTRAMINE] |  |  |  | -7.58 |  |  |  |  | 
3 | COc1ccccc1CN(CCCCCCN(C)CCCCCCCCN(C)CCCCCCN(CC(=O)N1c2ccccc2C(=O)Nc2cccnc21)Cc1ccccc1OC)CC(=O)N1c2ccccc2C(=O)Nc2cccnc21.O=C(O)C(=O)O.O=C(O)C(=O)O.O=C(O)C(=O)O.O=C(O)C(=O)O | 26 | 47.9 | 2040 | -7.8 | 3.72 | 1.26 | 251 |  | 
4 | CN(CCCCCCN)CCCCCCCCN(C)CCCCCCNCC(=O)N1c2ccccc2C(=O)Nc2cccnc21 |  |  | 661 | -7.74 |  | 2.69 | 468 |  | 
5 | CN(CCCCCCN)CCCCCCCCN(C)CCCCCCN | 27 | 282 | 7590 |  |  |  |  |  | 
6 | CCN(CC)CCCCC1CCN(CC(=O)N2c3ccccc3C(=O)Nc3cccnc32)CC1 |  |  | 100 | -7.82 |  | 105 | 251 |  | 
7 | COc1ccccc1CN(CCCCCCN(C)CCCCCCCCN(C)CCCCCCNCC(=O)N1c2ccccc2C(=O)Nc2cccnc21)CC(=O)N1c2ccccc2C(=O)Nc2cccnc21.O=C(O)C(=O)O.O=C(O)C(=O)O.O=C(O)C(=O)O.O=C(O)C(=O)O | 260 | 1.58 | 417 | -8.22 | 1.58 | 1.86 |  | < 50 | 
8 | CN(CCCCCCN)CCCCCCCCN(C)CCCCCCN(CC(=O)N1c2ccccc2C(=O)Nc2cccnc21)CC(=O)N1c2ccccc2C(=O)Nc2cccnc21.O=C(O)C(=O)O.O=C(O)C(=O)O.O=C(O)C(=O)O.O=C(O)C(=O)O | 260 | 5.89 | 1550 | -6.72 | 12.9 | 2.51 | 6760 |  | 
9 | COc1ccccc1CNCCCCCCN(C)CCCCCCCCN(C)CCCCCCNCc1ccccc1OC | 48 |  |  |  |  |  |  |  | 
10 | CCN(CC)CCCCCCN(CC(=O)N1c2ccccc2C(=O)Nc2cccnc21)CC(=O)N1c2ccccc2C(=O)Nc2cccnc21 | > 10 | 1050 |  |  |  |  |  |  | > 10000
11 | CN(CCCCCCCCN(C)CCCCCCNCC(=O)N1c2ccccc2C(=O)Nc2cccnc21)CCCCCCNCC(=O)N1c2ccccc2C(=O)Nc2cccnc21 |  |  |  | -8.52 | 2.4 | 1.7 | 174 |  | 
12 | CN(CCCCCCCCN(C)CCCCCCN(CC(=O)N1c2ccccc2C(=O)Nc2cccnc21)CC(=O)N1c2ccccc2C(=O)Nc2cccnc21)CCCCCCNCC(=O)N1c2ccccc2C(=O)Nc2cccnc21 [TRIPITRAMINE] |  |  |  | -7.93 |  |  |  |  | 
13 | CCCCN(CC(=O)N1c2ccccc2C(=O)Nc2cccnc21)CC(=O)N1c2ccccc2C(=O)Nc2cccnc21 | > 6 | 1580 |  |  |  |  |  |  | > 10000
14 | CN(CCCCCCCCN(C)CCCCCCN(CC(=O)N1c2ccccc2C(=O)Nc2cccnc21)CC(=O)N1c2ccccc2C(=O)Nc2cccnc21)CCCCCCN(CC(=O)N1c2ccccc2C(=O)Nc2cccnc21)CC(=O)N1c2ccccc2C(=O)Nc2cccnc21.O=C(O)C(=O)O.O=C(O)C(=O)O.O=C(O)C(=O)O.O=C(O)C(=O)O | 49 | 15.5 | 759 | -7.05 | 21.9 | 4.79 | 155 |  | 
15 | COc1ccccc1CNCCCCCCN(C)CCCCCCCCN(C)CCCCCCNCC(=O)N1c2ccccc2C(=O)Nc2cccnc21 | 190 | 3.09 | 575 | -7.24 | 1.7 | 28.2 | 794 |  | 
16 | CCN(CC)CCCCCCNCc1ccccc1OC | > 4 | 2510 |  |  |  |  |  |  | > 10000
17 | COc1ccccc1CNCCCCCCN(C)CCCCCCCCN(C)CCCCCCN(CC(=O)N1c2ccccc2C(=O)Nc2cccnc21)CC(=O)N1c2ccccc2C(=O)Nc2cccnc21.O=C(O)C(=O)O.O=C(O)C(=O)O.O=C(O)C(=O)O.O=C(O)C(=O)O | 98 | 4.57 | 447 | -7.9 | 18.6 | 15.8 | 2510 |  | 
18 | CCN(CC)CCCCCCNCC(=O)N1c2ccccc2C(=O)Nc2cccnc21 | 3 | 251 | 832 |  |  |  |  |  | 
19 | CCN(CC)CCCCCCN(CC(=O)N1c2ccccc2C(=O)Nc2cccnc21)Cc1ccccc1OC | 7 | 178 | 1260 |  |  |  |  |  | 
